Measured values from different studies.
Lines come from different studies, so protocols differ.
CTSL: Procathepsin L (CTSL, Homo sapiens, UniProt P07711)
XDH: Xanthine dehydrogenase/oxidase (XDH, Bos taurus, UniProt P80457)
Adra1b: Alpha-1B adrenergic receptor (Adra1b, Rattus norvegicus, UniProt P15823)

SMILES | target | test | conditions | inhibition [%]
N=C(N)c1ccc2cc(OC(=O)c3ccc(N=C(N)N)cc3)ccc2c1 | CTSL | enzyme activity, inhibitor | 10 µM | 57
O=C(Oc1cncc(Cl)c1)c1cc2cc(Cl)ccc2[nH]1 | CTSL | enzyme activity, inhibitor | 10 µM | 3
NC(=O)Cc1ccccc1 | XDH | enzyme activity, inhibitor, absorbance | 200 µg/mL | 17.1
CC(C)Cn1cnc2c(N)nc3ccccc3c21 | Adra1b | ligand displacement, radioligand | 10 µM | 40
O=C(Oc1cncc(Cl)c1)c1cc2c(Cl)cc(Cl)cc2[nH]1 | CTSL | enzyme activity, inhibitor | 10 µM | 14
C#Cc1n[nH]c2c(-c3cn(C(C)c4ccccn4)c(=O)[nH]c3=O)cc(F)cc12 (stereo not shown) | Tyrosine-protein kinase Blk (BLK, Homo sapiens, UniProt P51451) | enzyme activity, inhibitor | 1 µM | 3.1
Cn1cc(-c2cc(F)cc(N3CCn4c(cc5c4CCCC5)C3=O)c2CO)cc(Nc2ccc(N3CCN(C4COC4)CC3)cn2)c1=O | Sphingosine kinase 2 (SPHK2, Homo sapiens, UniProt Q9NRA0) | enzyme activity, inhibitor | 0.1 µM | -10
CC(C)C[C@H](NC(=O)[C@H]1O[C@@H]1C(=O)O)C(=O)NCCCCN=C(N)N | CTSL | enzyme activity, inhibitor | 50 nM | 84
Cn1cc(-c2cccc(N3CCc4c(sc5c4CC(C)(C)C5)C3=O)c2CO)cc(Nc2ccncn2)c1=O | 5'-AMP-activated protein kinase catalytic subunit alpha-1 (PRKAA1, Homo sapiens, UniProt Q13131) | enzyme activity, inhibitor | 1 µM | 1
COc1cc(Nc2ncc(F)c(Nc3ccc4c(n3)NC(=O)C(C)(C)O4)n2)cc(OC)c1OC | Mitogen-activated protein kinase kinase kinase kinase 5 (MAP4K5, Homo sapiens, UniProt Q9Y4K4) | binding, competition with immobilised ligand | 10 µM | 16
CN(C)C(=O)COC(=O)Cc1ccc(OC(=O)c2ccc(NC(=N)N)cc2)cc1 | CTSL | enzyme activity, inhibitor | 10 µM | 2
c1ccc(C(NCCNC(c2ccccc2)c2ccccc2)c2ccccc2)cc1 | XDH | enzyme activity, inhibitor | 10 µM | 5
CC(C)N1CCC[C@H]1CNC(=O)c1cn(C2CCCC2)c(=O)c2c1c1ccccc1n2C | Adra1b | ligand displacement, radioligand | 10 µM | -10
